Data reported in ChEMBL document CHEMBL3739367, “Design and synthesis of fused tetrahydroisoquinoline-iminoimidazolines” (Eur J Med Chem, 2015).

Assays:
[1] = Cytotoxicity against human SH-SY5Y cells after 72 hrs by MTT assay; format: cell-based
How it was run: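 SH-SY5Y neuroblastoma cells grown in DMEM with 2 mM L-glutamine, streptomycin/penicillin, 1 mM non-essential amino acids, 10% heat-inactivated FBS, 37 °C, 5% CO2. Seeded 2000 cells/well, serum-starved 24 h to synchronise, then exposed to various compound concentrations (<0.1% DMSO) for 72 h; growth read by colorimetric MTT assay; CC50 reported.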

Adenosine receptor A2a = Adenosine receptor A2a (Homo sapiens, UniProt P29274); experiment: Displacement of [3H]-[…] from human adenosine A2A receptor expressed in HEK293 cells after 1 hr by scintillation counting; format: cell-based
Sequence of Adenosine receptor A2a (P29274 whole entry): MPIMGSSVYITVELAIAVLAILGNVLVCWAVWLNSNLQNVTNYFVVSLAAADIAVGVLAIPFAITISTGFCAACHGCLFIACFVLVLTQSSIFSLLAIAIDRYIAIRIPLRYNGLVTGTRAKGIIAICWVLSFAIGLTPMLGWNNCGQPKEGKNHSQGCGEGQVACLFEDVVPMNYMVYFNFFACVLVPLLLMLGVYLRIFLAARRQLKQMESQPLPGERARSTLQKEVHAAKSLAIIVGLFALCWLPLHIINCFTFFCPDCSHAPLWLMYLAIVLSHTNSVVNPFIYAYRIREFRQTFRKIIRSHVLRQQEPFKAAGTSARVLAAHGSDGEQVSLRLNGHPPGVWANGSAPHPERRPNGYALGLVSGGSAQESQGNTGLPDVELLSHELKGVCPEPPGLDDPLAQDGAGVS

Row | SMILES | CC50 at 72 h [1] [µM] | Ki (Adenosine receptor A2a) [µM]
1 | N=C1N[C@@H](Cc2ccccc2)CN1Cc1ccccc1 | > 100 | > 200
2 | N=C1N[C@@H](Cc2ccc(O)cc2)CN1Cc1ccccc1 | > 100 | > 200
3 | N=C1N(Cc2ccccc2)C[C@@H]2Cc3ccccc3CN12 | > 100 | 64
4 | CCCCCCN1C[C@@H]2Cc3ccccc3CN2C1=N | > 100 | > 200
5 | CN1C(=N)N(Cc2ccccc2)CC1Cc1ccccc1 (racemic) | > 100 | > 200
6 | C[C@H]1CN(Cc2ccccc2)C(=N)N1 | > 100 | > 200
7 | O=C1[C@@H]2Cc3ccccc3CN2C(=O)N1Cc1ccccc1 | > 100 | 44
8 | N=C1N[C@@H](Cc2ccc(F)cc2)CN1Cc1ccccc1 | > 100 | > 200
9 | N=C1N(Cc2ccccc2)C[C@@H]2CCCCN12 | > 100 | > 200
10 | N=C1N(CCCCc2ccccc2)C[C@@H]2Cc3ccccc3CN12 | > 100 | 35
11 | N=C1N(CCc2ccccn2)C[C@@H]2Cc3ccccc3CN12 | > 100 | > 200
12 | COc1ccc(C[C@H]2CN(Cc3ccccc3)C(=N)N2)cc1 | > 100 | > 200
13 | N=C1N(CCN2CCOCC2)C[C@@H]2Cc3ccccc3CN12 | > 100 | > 200
